Molecules are shown by their SMILES.

Data on three molecules can be found in ChEMBL document CHEMBL1122018, “Synthesis and orexigenic activity of some 1-methyl-4-piperidylidene-Substituted pyrrolo[2,1-g][3] benzazepine and dibenzocycloheptene derivatives” (1982).

Common to all, as to assay type: functional
For assay [1], the system named is Felis catus. The experiment in a line: Average food consumed at the dose of 0.50 mg/kg (po) using 10 cats per dose level at 180 min (control day/ test day); 43/193. The note with it: dose 0.5 mg/kg. The procedure, abridged:
(§1)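 Cats given test compound suspended in 1% methylcellulose, or 1% methylcellulose placebo, by gavage 30 min before a preweighed test meal. Food was offered in surplus for 3 h, and intake was found by reweighing at 30, 60 and 180 min. Ten cats per dose, each dosed no more than once weekly. Test-day intake was compared with the preceding control day by two-tailed paired t test (p < 0.05); values are mean ± SD.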

Assay [2] relates to Felis catus. The experiment in a line: Average food consumed at the dose of 0.50 mg/kg (po) using 10 cats per dose level at 30 min (control day/ test day); 33/109. Particulars: dose 0.5 mg/kg. The method, boiled down:
as §1

Assay [3] deals with Felis catus. The experiment in a line: Average food consumed at the dose of 0.50 mg/kg (po) using 10 cats per dose level at 60 min (control day/ test day); 45/142. The note with it: dose 0.5 mg/kg. The method, boiled down: as §1
Assay [4] deals with Felis catus. The experiment in a line: Average food consumed at the dose of 0.031 mg/kg (po) using 10 cats per dose level at 180 min (control day/ test day); 34/172.
Assay [5] has as its system Felis catus. The experiment in a line: Average food consumed at the dose of 0.25 mg/kg (po) using 10 cats per dose level at 30 min (control day/ test day); 37/98. The method, boiled down:
as §1

Assay [6] relates to Felis catus. The experiment in a line: Average food consumed at the dose of 0.031 mg/kg (po) using 10 cats per dose level at 60 min (control day/ test day); 25/105.
Assay [7] has as its system Felis catus. Put plainly: Average food consumed at the dose of 0.25 mg/kg (po) using 10 cats per dose level at 60 min (control day/ test day); 46/128. The procedure, abridged:
as §1

For assay [8], the system named is Felis catus. Put plainly: Average food consumed at the dose of 0.50 mg/kg (po) using 10 cats per dose level at 30 min (control day/ test day); 24/93. Particulars: dose 0.5 mg/kg. The method, boiled down: as §1
Assay [9] has as its system Felis catus. Put plainly: Average food consumed at the dose of 0.031 mg/kg (po) using 10 cats per dose level at 30 min (control day/ test day); 18/88.
The test system of assay [10] is Felis catus. The experiment in a line: Average food consumed at the dose of 0.50 mg/kg (po) using 10 cats per dose level at 60 min (control day/ test day); 23/129. Particulars: dose 0.5 mg/kg. The method, boiled down: as §1
Assay [11] has as its system Felis catus. Put plainly: Average food consumed at the dose of 0.031 mg/kg (po) using 10 cats per dose level at 30 min (control day/ test day); 25/67.
Assay [12] has as its system Felis catus. The experiment in a line: Average food consumed at the dose of 0.50 mg/kg (po) using 10 cats per dose level at 180 min (control day/ test day); 35/194. The note with it: dose 0.5 mg/kg. The method, boiled down: as §1
The subject of assay [13] is Felis catus. Put plainly: Average food consumed at the dose of 0.031 mg/kg (po) using 10 cats per dose level at 180 min (control day/ test day); 52/182.
In assay [14] the test system is Felis catus. Put plainly: Average food consumed at the dose of 0.031 mg/kg (po) using 10 cats per dose level at 60 min (control day/ test day); 9/113.
For assay [15], the system named is Felis catus. Put plainly: Average food consumed at the dose of 0.25 mg/kg (po) using 10 cats per dose level at 180 min (control day/ test day); 40/210.
The test system of assay [16] is Felis catus. Put plainly: Average food consumed at the dose of 0.50 mg/kg (po) using 10 cats per dose level at 60 min (control day/ test day); 44/217. Particulars: dose 0.5 mg/kg. The method, boiled down:
as §1

For assay [17], the system named is Felis catus. Put plainly: Average food consumed at the dose of 0.063 mg/kg (po) using 10 cats per dose level at 30 min (control day/ test day); 28/137.
Assay [18] concerns Felis catus. Put plainly: Average food consumed at the dose of 0.25 mg/kg (po) using 10 cats per dose level at 30 min (control day/ test day); 33/172. The procedure, abridged:
as §1

Assay [19] has as its system Felis catus. Put plainly: Average food consumed at the dose of 0.50 mg/kg (po) using 10 cats per dose level at 180 min (control day/ test day); 46/243. Particulars: dose 0.5 mg/kg. The procedure, abridged: as §1
Assay [20] deals with Felis catus. Put plainly: Average food consumed at the dose of 0.016 mg/kg (po) using 10 cats per dose level at 60 min (control day/ test day); 16/119.
The test system of assay [21] is Felis catus. The experiment in a line: Average food consumed at the dose of 0.50 mg/kg (po) using 10 cats per dose level at 30 min (control day/ test day); 51/189. Particulars: dose 0.5 mg/kg. The procedure, abridged: as §1
In assay [22] the test system is Felis catus. Put plainly: Average food consumed at the dose of 0.25 mg/kg (po) using 10 cats per dose level at 180 min (control day/ test day); 46/239.
Assay [23] relates to Felis catus. The experiment in a line: Average food consumed at the dose of 0.063 mg/kg (po) using 10 cats per dose level at 60 min (control day/ test day); 37/178.
Assay [24] relates to Felis catus. The experiment in a line: Average food consumed at the dose of 0.063 mg/kg (po) using 10 cats per dose level at 180 min (control day/ test day); 62/219.
Assay [25] deals with Felis catus. The experiment in a line: Average food consumed at the dose of 0.25 mg/kg (po) using 10 cats per dose level at 60 min (control day/ test day); 40/208. The method, boiled down:
as §1

Assay [26] has as its system Felis catus. The experiment in a line: Average food consumed at the dose of 0.016 mg/kg (po) using 10 cats per dose level at 180 min (control day/ test day); 33/182.
The subject of assay [27] is Felis catus. The experiment in a line: Average food consumed at the dose of 0.016 mg/kg (po) using 10 cats per dose level at 30 min (control day/ test day); 16/91.

Consider `CN1CCC(=C2c3cc(C(=O)O)ccc3CCn3cccc32)CC1.Cl`, for which the Average consumed in the assay on Felis catus [1] is listed as 173 g; in the assay with Felis catus [2] it was 92 g; in the assay with Felis catus [3] it was 125 g.
With `CN1CCC(=C2c3cc(C(=O)O)ccc3C=Cn3cccc32)CC1.Cl`, the Average consumed in the assay with Felis catus [4] was determined as 145 g; in the assay on Felis catus [5], 73 g; in the assay with Felis catus [6] it was 84 g; in the assay on Felis catus [7] it was 112 g; in the assay with Felis catus [8] it was 78 g; in the assay on Felis catus [9], 65 g. Further, the Average consumed was 114 g in the assay with Felis catus [10]; 55 g in the assay with Felis catus [11]; 170 g with Felis catus [12]; 184 g in the assay on Felis catus [13]; 98 g in the assay on Felis catus [14]; 176 g in the assay on Felis catus [15].
`CN1CCC(=C2c3ccccc3C=Cn3cccc32)CC1.O=C(O)C(=O)O`: the Average consumed amounted to 148 g in the assay with Felis catus [16]; 66 g in the assay on Felis catus [17]; 113 g with Felis catus [18]; 193 g in the assay with Felis catus [19]; 69 g in the assay on Felis catus [20]; 133 g in the assay with Felis catus [21]. For the same molecule, the Average consumed in the assay on Felis catus [22] was 183 g; in the assay with Felis catus [23], 100 g; in the assay with Felis catus [24], 166 g; in the assay with Felis catus [25] it was 134 g; with Felis catus [26], 126 g; with Felis catus [27], 43 g.
